Assay outcomes from PubChem BioAssay.
CHRM5 agonist – CHRM5 agonism in calcium assay. P08912. CHO-K1 hM5 cells, Fluo-8 calcium fluorescence; 0% DMSO wells, 100% maximal acetylcholine response. activation, % at 3 µM. actives 0.19% (n = 360,000). AID 624037;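 active means activation above the run's mean over test compounds plus 3 SD, cut at about 23% in these data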;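 further: signal is peak over basal fluorescence ratio across the kinetic read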
Target sequence (P08912 whole entry, looked up): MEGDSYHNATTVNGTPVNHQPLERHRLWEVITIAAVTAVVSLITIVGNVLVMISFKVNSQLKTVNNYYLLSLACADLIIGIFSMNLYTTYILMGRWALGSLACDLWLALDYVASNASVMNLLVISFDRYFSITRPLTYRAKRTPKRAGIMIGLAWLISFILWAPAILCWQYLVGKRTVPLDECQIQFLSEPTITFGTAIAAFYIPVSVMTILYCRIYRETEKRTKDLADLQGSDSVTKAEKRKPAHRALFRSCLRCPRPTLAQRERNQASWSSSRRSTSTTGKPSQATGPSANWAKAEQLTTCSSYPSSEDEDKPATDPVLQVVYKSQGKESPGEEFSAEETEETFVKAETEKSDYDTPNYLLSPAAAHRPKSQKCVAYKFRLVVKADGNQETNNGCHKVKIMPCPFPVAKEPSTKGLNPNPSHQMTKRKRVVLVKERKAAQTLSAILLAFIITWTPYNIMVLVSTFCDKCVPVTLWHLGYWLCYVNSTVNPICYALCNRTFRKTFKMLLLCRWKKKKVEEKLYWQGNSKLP
CHRM5 antagonist – CHRM5 antagonism in calcium assay. P08912. CHO-hM5 cells, Fluo-8 calcium fluorescence, ACh EC80. inhibition, % at 3 µM. actives 0.59% (n = 360,000);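 active means inhibition above a per-plate cutoff, the mean of that plate's test compounds plus 3 SD, cut at about 27% in these data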;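 further: 0% = acetylcholine EC80 with DMSO and 100% = DMSO without agonist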
CHRM4 PAM – CHRM4 positive allosteric modulation; P08173; CHO-K1 hM4/Gqi5, Fluo-8 calcium fluorescence, ACh EC20; 0% = ACh EC20, 100% = maximal ACh; activation, % at 3 µM; actives 0.4% (n = 360,000); AID 624126;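 active means activation above its plate's cutoff, the mean activation of sample wells plus 3 SD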
CHRM5 PAM – positive allosteric modulators of human muscarinic M5 receptor; P08912; activation, % at 3 µM; CHO-K1 hM5, Fluo-8 calcium, ACh EC20 PAM; 0% = ACh EC20, 100% = ACh EC100; actives 0.3% (n = 360,000);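 active means activation above the run cutoff, the mean activation of all test compounds plus 3 SD, cut at about 18% in these data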
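Replicates: One well per compound, no replicates | System: Human M5 receptor in CHO-K1 cells | Benchmarks: Low control EC20 acetylcholine (0%), high control EC100 acetylcholine (100%) | Probe or stimulus: Acetylcholine, EC20 level | Times: Fluo-8 loading 80 min at 37 °C plus 30 min room temperature | Signal: Intracellular calcium via Fluo-8 fluorescence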
CHRM4 antagonist – blocks acetylcholine activation of human M4 receptor; P08173; inhibition, % at 3 µM; actives 0.73% (n = 360,000); CHO-hM4 cells, ACh EC80, Fluo-8 calcium fluorescence;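 active means inhibition above its plate's cutoff, the mean inhibition of sample wells plus 3 SD, cut at about 27% in these data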;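 further: 0% = acetylcholine EC80 with DMSO and 100% = DMSO without agonist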
CHRM4 agonist – agonists of human muscarinic M4 receptor (CHRM4). CHO-K1 hM4/Gqi5, Fluo-8 calcium fluorescence; vehicle 0%, full acetylcholine response 100%. actives 0.14% (n = 360,000). activation, % at 3 µM;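 active means activation above the run mean over all test wells plus 3 SD, cut at about 32% in these data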;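 further: peak over basal fluorescence ratio per well then scaled between controls; 0% = DMSO wells and 100% = acetylcholine at EC100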
Starred values were filed as active, the others as inactive. A selection: hits, their analogues and other compounds. The true share with any hit is near 1.9%.

SMILES | CHRM5 agonist | CHRM5 antagonist | CHRM4 PAM | CHRM5 PAM | CHRM4 antagonist | CHRM4 agonist
O=C(NCc1ccco1)C1c2ccccc2Oc2ccccc21 | -11 | 1 | -8 | -3 | 27* | 4
COc1ccc(NC(=S)N(CCCN2CCCCC2)Cc2cccs2)cc1 | -7 | 12 | -38 | -18 | 40* | 3
CC(C)CN(C(=O)CN(C)C(=O)c1ccco1)c1c(N)n(CC(C)C)c(=O)[nH]c1=O | 2 | -6 | 13 | 7 | -5 | 1
CCn1cc([N+](=O)[O-])c(C(=O)N2N=C(c3cccc4ccccc34)CC2c2ccccc2O)n1 (centres undefined) | -3 | 2 | 5 | 29* | 15 | 5
Cc1nn(-c2ccc(F)cc2)c(Cl)c1C(=O)OC(C)C(=O)N(C)C1CCCCC1 (centres undefined) | 2 | -1 | -3 | 1 | -7 | 8
NC(=O)C(CCCCN1CCCCC1)(c1ccccc1)c1ccccc1 | -13 | 15 | -9 | -21 | 37* | 0
CCOC(=O)Cc1nn(Cc2ccccc2)c(=O)c2ccccc12 | -2 | -8 | -2 | -1 | 0 | 1
Clc1cccc(CNc2ccn3nc(-c4ccccc4)cc3n2)c1 | 1 | -6 | 16* | 11 | -4 | 5
Cc1cccc(C(=O)NCC(c2cccs2)N2CCOCC2)c1 (centres undefined) | -2 | 3 | -3 | 3 | -3 | 1
O=C(Nc1ccc(Cl)c(Cl)c1)c1ccccc1 | -2 | 5 | -6 | -1 | 6 | 3
Cc1nn(-c2ccccc2)c(C)c1[N+](=O)[O-] | -7 | 8 | 8 | 3 | 6 | 1
CNc1nc(NCCOc2ccccc2)c2sccc2n1 | 8 | 0 | -8 | -10 | -14 | 30
CCCCCC/C=C/c1ccc(OC)c([C@H]2[C@H]3C=CC[C@@H](C)[C@@H]3C(=O)N2Cc2ccccc2)c1 | -1 | 2 | 11 | 0 | 3 | -1
CC(NS(=O)(=O)c1ccc(F)cc1)C(c1cccs1)N1CCOCC1 (centres undefined) | 0 | -3 | -14 | -6 | 54* | 1
N#CC(C#N)=C1C=CC=CN1/C(=C\c1ccco1)C(=O)c1ccc(-c2ccccc2)cc1 | -4 | 9 | -9 | -3 | 27* | 4
COc1ccccc1CN1C[C@@H]2C[C@@H](c3ccccc3OC)N3CCC[C@@]23C1=O | -6 | -2 | -24 | 4 | 30* | 0
CCCS(=O)(=O)N1CCC(C(=O)N2CCCC2)CC1 | -1 | 11 | 7 | 21* | -10 | 1
CCSc1nsc(NC(=O)Nc2ccccc2F)n1 | 3 | 18 | -7 | -23 | 3 | 14
COc1ccc(C(=O)/C=C2\C(=O)Nc3ccc(Br)cc32)cc1 | 14 | 12 | -9 | 5 | 27* | 5
CCCCNC(=O)C1(C)CCCCN1C(=O)c1c(Cl)cccc1Cl (centres undefined) | -1 | 4 | 0 | -3 | -5 | 0
Cc1ccc(C2N(C)c3ccccc3-c3nc4ccccc4n32)o1 (centres undefined) | -4 | 0 | 7 | 3 | -4 | -3
COc1ccc(S(=O)(=O)Nc2nc3c(s2)CCCC3)cc1 | 6 | -4 | 12 | 20* | -7 | 4
COc1cccc(C2=NCCc3cc4c(cc32)OCO4)c1OC | 1 | 4 | -4 | -4 | 10 | 3
CN(C)CCOC(c1ccc(Cl)cc1)c1ccccn1 (centres undefined) | -1 | 15 | -10 | -18 | 4 | 0
